From PMC3781598 (Pharmaceutical research, 2013)
≈ marks a conversion by molar mass, not a printed value. Entries after “also recorded” stand apart in the source; their conditions may differ.

Legend:
human CYP2A6 [1] = target: T1, human CYP2A6 (Homo sapiens, UniProt P11509); experiment: Spectral ligand binding assay; conditions: for Kd 2A6: spectral titration, ≥ = minimal Kd value
T1 sequence (P11509 with tags, fused parts or gaps limits assumed): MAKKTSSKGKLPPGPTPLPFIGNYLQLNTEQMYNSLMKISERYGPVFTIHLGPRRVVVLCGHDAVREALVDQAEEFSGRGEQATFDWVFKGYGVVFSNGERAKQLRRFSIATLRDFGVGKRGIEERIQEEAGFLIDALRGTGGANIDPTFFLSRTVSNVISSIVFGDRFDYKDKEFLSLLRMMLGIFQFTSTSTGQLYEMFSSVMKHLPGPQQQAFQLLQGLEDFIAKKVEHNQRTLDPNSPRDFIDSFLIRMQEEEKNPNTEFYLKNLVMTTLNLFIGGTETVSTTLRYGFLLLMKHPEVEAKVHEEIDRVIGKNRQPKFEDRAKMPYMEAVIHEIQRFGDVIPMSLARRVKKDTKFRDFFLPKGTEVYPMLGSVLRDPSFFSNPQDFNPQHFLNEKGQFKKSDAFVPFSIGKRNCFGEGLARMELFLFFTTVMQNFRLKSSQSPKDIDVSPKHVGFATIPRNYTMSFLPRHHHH

[2] = Aqueous solubility, shake-flask incubation method; assay type: physicochemical; conditions: phosphate-buffered saline, pH 7.4, aqueous buffer, thermodynamic from solid
Method in brief: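 Shake-flask equilibration of test compound in phosphate-buffered saline, pH 7.4, for 24 h at room temperature.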

genetic toxicity = experiment: Ames test; assay type: cell-based; conditions: compound concentrations 5-100 μM
hERG = hERG (Homo sapiens, UniProt Q12809); experiment: hERG patch clamp assay; assay type: cell-based; conditions: for inhibition at 10 µM: human
Sequence of hERG (Q12809 whole entry): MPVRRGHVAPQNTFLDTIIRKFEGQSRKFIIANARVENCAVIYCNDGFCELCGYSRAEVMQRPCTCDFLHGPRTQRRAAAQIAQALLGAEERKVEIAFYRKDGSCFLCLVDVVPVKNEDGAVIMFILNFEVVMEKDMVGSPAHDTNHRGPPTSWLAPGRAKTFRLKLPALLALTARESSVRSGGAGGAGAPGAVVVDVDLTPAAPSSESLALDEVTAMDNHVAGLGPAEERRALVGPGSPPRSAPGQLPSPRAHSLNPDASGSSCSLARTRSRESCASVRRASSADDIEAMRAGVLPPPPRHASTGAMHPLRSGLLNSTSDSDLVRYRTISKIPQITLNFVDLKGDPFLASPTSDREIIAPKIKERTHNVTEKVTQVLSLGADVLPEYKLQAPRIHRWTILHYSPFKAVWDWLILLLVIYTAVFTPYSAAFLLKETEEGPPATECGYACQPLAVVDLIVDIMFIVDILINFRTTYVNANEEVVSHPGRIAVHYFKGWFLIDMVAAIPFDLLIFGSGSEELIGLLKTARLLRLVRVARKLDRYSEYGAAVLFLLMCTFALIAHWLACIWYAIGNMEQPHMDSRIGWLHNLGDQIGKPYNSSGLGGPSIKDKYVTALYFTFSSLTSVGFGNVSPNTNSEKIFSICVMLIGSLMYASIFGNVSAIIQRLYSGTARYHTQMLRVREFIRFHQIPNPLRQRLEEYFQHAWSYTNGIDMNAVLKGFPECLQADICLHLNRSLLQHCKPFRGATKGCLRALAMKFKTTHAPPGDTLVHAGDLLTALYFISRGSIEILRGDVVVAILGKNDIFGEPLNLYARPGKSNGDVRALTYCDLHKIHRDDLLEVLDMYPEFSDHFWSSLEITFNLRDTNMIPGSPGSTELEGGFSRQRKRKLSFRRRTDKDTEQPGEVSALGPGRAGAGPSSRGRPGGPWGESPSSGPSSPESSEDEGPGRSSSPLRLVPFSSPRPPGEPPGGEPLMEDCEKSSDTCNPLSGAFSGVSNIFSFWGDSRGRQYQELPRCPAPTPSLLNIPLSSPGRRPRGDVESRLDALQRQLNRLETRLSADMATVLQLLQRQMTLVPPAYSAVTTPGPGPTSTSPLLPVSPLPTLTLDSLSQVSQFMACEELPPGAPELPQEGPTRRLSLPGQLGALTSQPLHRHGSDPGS
Method in brief: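 hERG inhibition by patch clamp, measured as block of the tail current. Highest test concentration was 10 μM.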

[3] = Metabolic stability in liver microsomes; assay type: in vitro ADME, human; conditions: for Percent Loss of Substrate / substrate remaining: human liver microsomes; for Percent Loss of Substrate: 1 μM, 20-minute incubation; for substrate remaining: at the end of 20 min; for half-life at 1 μM / microsomal CLint at 1 μM: human, liver microsomes, pH 7.4
Method in brief: (§1)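 Pooled liver or lung microsomes (male B6C2F1 mouse, male Sprague-Dawley rat, human) at 1.0 mg protein/ml in 50 mM potassium phosphate pH 7.4, 3 mM MgCl2, 1 mM EDTA. […] Stopped at 0, 5, 10, 20 min with acetonitrile containing antipyrene, then LC/MS/MS. Single-exponential kel gave T1/2. CLint = kel × incubation volume/mg protein.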

[4] = Metabolic stability in lung microsomes; assay type: in vitro ADME; conditions: human lung microsomes, 1 μM, 20-minute incubation
Method in brief: as §1

[5] = Metabolic stability in liver microsomes; assay type: in vitro ADME, male B6C2F1 mouse; conditions: for half-life at 1 μM / microsomal CLint at 1 μM: male, B6C2F1, mouse, liver microsomes, pH 7.4; for Percent Loss of Substrate: mouse liver microsomes, 1 μM, 20-minute incubation
Method in brief: as §1

[6] = Metabolic stability in lung microsomes; assay type: in vitro ADME, male B6C2F1 mouse; conditions: for half-life at 1 μM / microsomal CLint at 1 μM: male, B6C2F1, mouse, lung microsomes, pH 7.4; for Percent Loss of Substrate: mouse lung microsomes, 1 μM, 20-minute incubation
Method in brief: as §1

[7] = Metabolic stability in liver microsomes; assay type: in vitro ADME, male Sprague-Dawley rat; conditions: for half-life at 1 μM / microsomal CLint at 1 μM: male, Sprague-Dawley, rat, liver microsomes, pH 7.4; for Percent Loss of Substrate: rat liver microsomes, 1 μM, 20-minute incubation
Method in brief: as §1

CYP2C8 = target: T2, CYP2C8 (Homo sapiens, UniProt P10632); experiment: Metabolic stability phenotyping with recombinantly expressed CYPs; assay type: in vitro ADME; conditions: recombinant CYP2C8, pH 7.4
T2 sequence (P10632 1-490): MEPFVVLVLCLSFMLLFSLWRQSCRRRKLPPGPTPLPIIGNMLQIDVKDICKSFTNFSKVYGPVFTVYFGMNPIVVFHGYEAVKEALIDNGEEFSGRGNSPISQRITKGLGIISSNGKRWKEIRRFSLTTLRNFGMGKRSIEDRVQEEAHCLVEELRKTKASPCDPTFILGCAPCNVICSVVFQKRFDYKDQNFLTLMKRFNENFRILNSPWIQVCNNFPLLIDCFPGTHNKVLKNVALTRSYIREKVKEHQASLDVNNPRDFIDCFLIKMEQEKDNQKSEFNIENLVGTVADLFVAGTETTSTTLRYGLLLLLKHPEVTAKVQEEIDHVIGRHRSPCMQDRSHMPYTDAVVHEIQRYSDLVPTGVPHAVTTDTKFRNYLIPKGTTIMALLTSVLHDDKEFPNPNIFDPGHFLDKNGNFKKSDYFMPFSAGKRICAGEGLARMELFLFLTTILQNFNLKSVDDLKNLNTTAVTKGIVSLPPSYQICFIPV
Method in brief: (§2)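 Each recombinant human CYP at 100 pmol/ml with 1 μM test compound in potassium phosphate pH 7.4, 3.33 mM MgCl2. Prewarmed 10 min at 37 °C, then started with NADPH regenerating system; no-NADPH buffer controls. Aliquots at 0–45 min quenched in methanol with buspirone internal standard. MS peak-area ratios gave ln(ratio)-vs-time slope, converted to T1/2. Duplicates.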

CYP2C9 = CYP2C9 (Homo sapiens, UniProt P11712); experiment: as above; assay type: in vitro ADME; conditions: recombinant CYP2C9, pH 7.4
Sequence of CYP2C9 (P11712 whole entry): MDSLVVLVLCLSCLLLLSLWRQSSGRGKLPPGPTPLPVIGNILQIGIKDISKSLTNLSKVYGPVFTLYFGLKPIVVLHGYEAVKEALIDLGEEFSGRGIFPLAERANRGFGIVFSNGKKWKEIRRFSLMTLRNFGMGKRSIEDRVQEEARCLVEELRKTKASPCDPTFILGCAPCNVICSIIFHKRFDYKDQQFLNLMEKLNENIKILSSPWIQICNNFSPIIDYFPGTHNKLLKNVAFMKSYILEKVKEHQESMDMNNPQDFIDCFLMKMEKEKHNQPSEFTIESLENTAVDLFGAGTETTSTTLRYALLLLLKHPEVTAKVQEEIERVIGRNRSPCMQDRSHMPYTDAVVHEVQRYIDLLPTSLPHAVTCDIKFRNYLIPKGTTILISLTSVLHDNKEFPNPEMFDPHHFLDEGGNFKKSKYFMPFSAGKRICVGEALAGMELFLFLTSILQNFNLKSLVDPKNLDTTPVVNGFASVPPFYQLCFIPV
Method in brief: as §2

CYP2C19 = CYP2C19 (Homo sapiens, UniProt P33261); experiment: as above; assay type: in vitro ADME; conditions: recombinant CYP2C19, pH 7.4
Sequence of CYP2C19 (P33261 whole entry): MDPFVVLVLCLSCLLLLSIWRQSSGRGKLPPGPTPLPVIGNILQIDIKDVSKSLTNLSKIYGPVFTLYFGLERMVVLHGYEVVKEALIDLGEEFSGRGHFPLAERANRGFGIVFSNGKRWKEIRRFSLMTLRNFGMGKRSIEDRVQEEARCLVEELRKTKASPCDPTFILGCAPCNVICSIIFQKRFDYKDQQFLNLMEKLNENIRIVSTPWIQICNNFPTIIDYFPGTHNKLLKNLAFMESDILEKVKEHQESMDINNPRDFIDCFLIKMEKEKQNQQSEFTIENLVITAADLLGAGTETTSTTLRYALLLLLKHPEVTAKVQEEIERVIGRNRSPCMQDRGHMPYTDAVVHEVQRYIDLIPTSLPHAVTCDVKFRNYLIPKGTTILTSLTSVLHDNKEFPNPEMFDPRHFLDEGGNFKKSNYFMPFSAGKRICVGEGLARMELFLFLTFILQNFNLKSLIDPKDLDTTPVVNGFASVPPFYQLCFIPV
Method in brief: as §2

CYP2B6 = target: T3, CYP2B6 (Homo sapiens, UniProt P20813); experiment: as above; assay type: in vitro ADME; conditions: recombinant CYP2B6, pH 7.4
T3 sequence (P20813 1-491): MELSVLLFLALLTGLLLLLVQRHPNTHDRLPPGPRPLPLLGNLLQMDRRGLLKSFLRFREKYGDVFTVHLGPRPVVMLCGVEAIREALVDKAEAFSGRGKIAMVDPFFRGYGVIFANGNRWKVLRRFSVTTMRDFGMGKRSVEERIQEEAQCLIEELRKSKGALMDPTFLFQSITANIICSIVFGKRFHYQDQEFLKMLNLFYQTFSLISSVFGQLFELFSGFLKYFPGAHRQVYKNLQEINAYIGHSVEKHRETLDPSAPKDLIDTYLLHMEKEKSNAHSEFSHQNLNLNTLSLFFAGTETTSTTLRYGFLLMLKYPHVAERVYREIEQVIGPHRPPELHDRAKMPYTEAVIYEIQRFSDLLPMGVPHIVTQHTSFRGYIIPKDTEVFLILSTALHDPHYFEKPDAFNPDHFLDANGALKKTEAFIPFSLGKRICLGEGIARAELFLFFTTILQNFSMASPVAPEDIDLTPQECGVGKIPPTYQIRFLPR
Method in brief: as §2

human CYP2A6 [8] = target: T1, human CYP2A6; experiment: Coumarin metabolism assay

SMILES | Kd 2A6 (human CYP2A6 [1]) | solubility at 24 h [2] [µM] | Ames test revertants (genetic toxicity) | IC50 (hERG) [µM] | inhibition at 10 µM (hERG) [%] | Percent Loss of Substrate [3] [%] | substrate remaining [3] [%] | half-life at 1 μM [3] [min] | microsomal CLint at 1 μM [3] [µL/min/mg] | Percent Loss of Substrate [4] | half-life at 1 μM [5] [min] | microsomal CLint at 1 μM [5] [µL/min/mg] | Percent Loss of Substrate [5] | half-life at 1 μM [6] [min] | microsomal CLint at 1 μM [6] [µL/min/mg] | Percent Loss of Substrate [6] [%] | half-life at 1 μM [7] [min] | microsomal CLint at 1 μM [7] [µL/min/mg] | Percent Loss of Substrate [7] [%] | half-life at 1 μM (CYP2C8) [min] | other results
Clc1ccccc1CN1CCOCC1 [Compound 3, 4-(2-chlorobenzyl)morpholine] | No ^** Spectral Shift | 180 (≈ 38.1 µg/mL) | few or no revertants | > 10 | 13.9 | 47.0 | 53 | 22.9 | 30.3 | No Loss/No Loss | 1 | 687 | 100/100% | 1.6 | 433 | 99.9 | 4.7 | 149 | 96.7 | 62 | half-life at 1 μM (CYP2C9): 476 min; half-life at 1 μM (CYP2C19): 13 min; half-life at 1 μM (CYP2B6): < 5 min; Ki (human CYP2A6 [8]): ≥ 1000 µM
Fc1cccc(Cl)c1CN1CCOCC1 [Compound 7, 4-(2-chloro-6-fluorobenzyl)morpholine] | did not cause a spectral shift; also recorded: No ^** Spectral Shift | 184 (≈ 42.3 µg/mL) | few or no revertants | > 10 | 24.8 | 85.5 | 14 | 7.6 | 91.4 | No Loss/No Loss | 0.8 | 916 | 100/100% | 1.3 | 551 | 100 | 4 | 173 | 97.3 | 51 | spectral shift with 2A6 (human CYP2A6 [1]; follow-up titration of HTS hit, Figure 1D): no spectral shift; half-life at 1 μM (CYP2C9): 230 min; half-life at 1 μM (CYP2C19): 18 min; half-life at 1 μM (CYP2B6): < 5 min; Ki (human CYP2A6 [8]): 287 µM
